According to ChEMBL document CHEMBL1275350, “First in class, potent, and orally bioavailable NADPH oxidase isoform 4 (Nox4) inhibitors for the treatment of idiopathic pulmonary fibrosis” (J Med Chem, 2010):

Columns and labels:
[1] = Intrinsic clearance in Sprague-Dawley rat liver microsomes assessed per mg of protein at 0.5 uM; assay type: ADME, Microsome
Method in brief: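 Phase I stability assay in pooled liver microsomes (human: male and female; rat: male Sprague-Dawley). Microsomes at 0.5 mg/mL final in 0.1 M phosphate pH 7.4. Compound 0.5 μM final, 0.25% DMSO. Preincubated at 37 °C, reaction started with 1 mM NADPH. Sampled at 0, 5, 15, 30 and 45 min, with a 45 min minus-NADPH control. Methanol quench with internal standard, LC/MS-MS, intrinsic clearance calculated.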

[2] = molecular target: Dual specificity mitogen-activated protein kinase kinase 1 (Homo sapiens) (UniProt Q02750); assay: Inhibition of human MEK1 at 10 uM
[3] = Cmax in Sprague-Dawley rat at 10 mg/kg, po; assay type: ADME, organism-based; design: dose 10 mg/kg, route oral; conditions: in vivo
Method in brief: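 Parallel design with six male rats: three given 5 mg/kg iv in EDPW (10% EtOH, 10% DMA, 30% PG, 50% water), three given 10 mg/kg orally in aqueous 0.5% CMC with 0.25% Tween 20. Carotid cannula blood sampled up to 24 h. Plasma levels by LC/MS/MS (LLOQ 1.00 ng/mL). Noncompartmental analysis.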

Mus musculus = assay: Toxicity in mouse up to 1000 mg/kg, po over 2 weeks; assay type: organism-based; design: dose 1000 mg/kg, route oral; conditions: in vivo, 336 h
Method in brief: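 Dose range finding in mice, given orally for 2 weeks at up to 1000 mg/kg.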

[4] = molecular target: Tyrosine-protein phosphatase non-receptor type 1 (Homo sapiens) (UniProt P18031); assay: Inhibition of human PTP1B at 10 uM
Tyrosine-protein phosphatase non-receptor type 1 (Homo sapiens), sequence (P18031 whole entry): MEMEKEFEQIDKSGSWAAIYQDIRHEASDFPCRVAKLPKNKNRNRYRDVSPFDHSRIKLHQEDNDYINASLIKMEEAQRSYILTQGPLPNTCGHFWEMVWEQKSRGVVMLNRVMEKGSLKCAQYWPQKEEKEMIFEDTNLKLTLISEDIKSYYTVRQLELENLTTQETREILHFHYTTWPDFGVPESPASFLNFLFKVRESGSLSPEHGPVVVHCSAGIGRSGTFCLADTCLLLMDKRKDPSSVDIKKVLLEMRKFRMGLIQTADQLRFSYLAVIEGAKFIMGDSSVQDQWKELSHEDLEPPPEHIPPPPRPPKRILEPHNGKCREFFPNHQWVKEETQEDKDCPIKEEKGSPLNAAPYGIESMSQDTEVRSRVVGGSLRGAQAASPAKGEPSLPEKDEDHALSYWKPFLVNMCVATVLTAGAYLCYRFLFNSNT

[5] = molecular target: Polyunsaturated fatty acid lipoxygenase ALOX12 (Homo sapiens) (UniProt P18054); assay: Inhibition of human 12-lipoxygenase at 10 uM
Polyunsaturated fatty acid lipoxygenase ALOX12 (Homo sapiens), sequence (P18054 whole entry): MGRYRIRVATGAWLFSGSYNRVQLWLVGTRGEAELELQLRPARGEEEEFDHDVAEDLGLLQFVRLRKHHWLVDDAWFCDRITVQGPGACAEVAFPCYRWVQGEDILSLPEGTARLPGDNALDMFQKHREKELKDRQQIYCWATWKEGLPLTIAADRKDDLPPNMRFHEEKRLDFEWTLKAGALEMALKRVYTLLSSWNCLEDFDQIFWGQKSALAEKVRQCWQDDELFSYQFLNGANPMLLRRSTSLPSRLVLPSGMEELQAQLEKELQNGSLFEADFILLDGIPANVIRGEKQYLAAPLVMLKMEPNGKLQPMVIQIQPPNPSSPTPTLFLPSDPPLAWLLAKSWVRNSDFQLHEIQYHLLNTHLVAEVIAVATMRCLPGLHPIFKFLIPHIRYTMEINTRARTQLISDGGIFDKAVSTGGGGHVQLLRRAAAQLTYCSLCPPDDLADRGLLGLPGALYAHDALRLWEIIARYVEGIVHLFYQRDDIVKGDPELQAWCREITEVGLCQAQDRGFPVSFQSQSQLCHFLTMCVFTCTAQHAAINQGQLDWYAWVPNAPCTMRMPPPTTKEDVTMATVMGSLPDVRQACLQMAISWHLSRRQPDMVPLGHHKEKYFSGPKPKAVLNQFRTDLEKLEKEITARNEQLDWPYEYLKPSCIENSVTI

[6] = molecular target: Nitric oxide synthase, endothelial (Homo sapiens) (UniProt P29474); assay: Inhibition of eNOS at 10 uM
[7] = molecular target: Mitogen-activated protein kinase kinase kinase 5 (Homo sapiens) (UniProt Q99683); assay: Inhibition of human ASK1 at 10 uM
Mitogen-activated protein kinase kinase kinase 5 (Homo sapiens), sequence (Q99683 whole entry, canonical isoform): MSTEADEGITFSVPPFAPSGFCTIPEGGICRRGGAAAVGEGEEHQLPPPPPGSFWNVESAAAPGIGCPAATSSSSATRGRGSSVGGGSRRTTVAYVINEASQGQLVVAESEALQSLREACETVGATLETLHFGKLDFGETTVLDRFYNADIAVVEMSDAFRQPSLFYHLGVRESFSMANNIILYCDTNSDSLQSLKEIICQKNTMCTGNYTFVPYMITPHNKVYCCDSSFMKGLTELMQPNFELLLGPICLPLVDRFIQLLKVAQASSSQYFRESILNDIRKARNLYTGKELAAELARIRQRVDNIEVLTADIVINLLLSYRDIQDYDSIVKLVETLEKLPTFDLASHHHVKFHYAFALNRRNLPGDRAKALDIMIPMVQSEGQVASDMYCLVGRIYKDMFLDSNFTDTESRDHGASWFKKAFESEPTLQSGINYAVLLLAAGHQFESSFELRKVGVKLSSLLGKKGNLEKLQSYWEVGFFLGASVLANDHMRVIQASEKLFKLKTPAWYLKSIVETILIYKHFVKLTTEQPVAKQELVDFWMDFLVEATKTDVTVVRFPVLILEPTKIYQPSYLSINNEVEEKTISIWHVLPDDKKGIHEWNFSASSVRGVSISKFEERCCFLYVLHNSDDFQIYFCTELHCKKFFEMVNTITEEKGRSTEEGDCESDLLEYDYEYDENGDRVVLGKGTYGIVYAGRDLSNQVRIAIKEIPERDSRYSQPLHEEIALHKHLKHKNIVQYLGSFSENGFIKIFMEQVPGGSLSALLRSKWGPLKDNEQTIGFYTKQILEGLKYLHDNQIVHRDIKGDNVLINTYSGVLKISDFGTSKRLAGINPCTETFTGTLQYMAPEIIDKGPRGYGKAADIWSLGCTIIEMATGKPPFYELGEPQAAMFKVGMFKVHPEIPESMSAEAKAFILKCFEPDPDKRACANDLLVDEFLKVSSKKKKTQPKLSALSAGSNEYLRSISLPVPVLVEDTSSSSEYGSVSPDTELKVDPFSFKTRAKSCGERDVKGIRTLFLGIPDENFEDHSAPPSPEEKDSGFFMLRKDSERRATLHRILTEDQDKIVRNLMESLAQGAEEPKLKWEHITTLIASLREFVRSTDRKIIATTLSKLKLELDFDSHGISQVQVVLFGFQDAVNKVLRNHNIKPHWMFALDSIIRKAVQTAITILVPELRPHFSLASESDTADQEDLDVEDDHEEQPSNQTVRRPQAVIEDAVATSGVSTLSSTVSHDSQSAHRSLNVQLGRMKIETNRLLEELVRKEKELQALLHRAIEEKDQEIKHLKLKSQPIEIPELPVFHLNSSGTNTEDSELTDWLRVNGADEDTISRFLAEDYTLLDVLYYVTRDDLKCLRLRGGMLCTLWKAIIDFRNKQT

[8] = molecular target: Phosphatidylinositol 4,5-bisphosphate 3-kinase catalytic subunit alpha isoform (Homo sapiens) (UniProt P42336); assay: Inhibition of PI3Kalpha at 10; conditions: concentration not given here
Phosphatidylinositol 4,5-bisphosphate 3-kinase catalytic subunit alpha isoform (Homo sapiens), sequence (P42336 whole entry, canonical isoform): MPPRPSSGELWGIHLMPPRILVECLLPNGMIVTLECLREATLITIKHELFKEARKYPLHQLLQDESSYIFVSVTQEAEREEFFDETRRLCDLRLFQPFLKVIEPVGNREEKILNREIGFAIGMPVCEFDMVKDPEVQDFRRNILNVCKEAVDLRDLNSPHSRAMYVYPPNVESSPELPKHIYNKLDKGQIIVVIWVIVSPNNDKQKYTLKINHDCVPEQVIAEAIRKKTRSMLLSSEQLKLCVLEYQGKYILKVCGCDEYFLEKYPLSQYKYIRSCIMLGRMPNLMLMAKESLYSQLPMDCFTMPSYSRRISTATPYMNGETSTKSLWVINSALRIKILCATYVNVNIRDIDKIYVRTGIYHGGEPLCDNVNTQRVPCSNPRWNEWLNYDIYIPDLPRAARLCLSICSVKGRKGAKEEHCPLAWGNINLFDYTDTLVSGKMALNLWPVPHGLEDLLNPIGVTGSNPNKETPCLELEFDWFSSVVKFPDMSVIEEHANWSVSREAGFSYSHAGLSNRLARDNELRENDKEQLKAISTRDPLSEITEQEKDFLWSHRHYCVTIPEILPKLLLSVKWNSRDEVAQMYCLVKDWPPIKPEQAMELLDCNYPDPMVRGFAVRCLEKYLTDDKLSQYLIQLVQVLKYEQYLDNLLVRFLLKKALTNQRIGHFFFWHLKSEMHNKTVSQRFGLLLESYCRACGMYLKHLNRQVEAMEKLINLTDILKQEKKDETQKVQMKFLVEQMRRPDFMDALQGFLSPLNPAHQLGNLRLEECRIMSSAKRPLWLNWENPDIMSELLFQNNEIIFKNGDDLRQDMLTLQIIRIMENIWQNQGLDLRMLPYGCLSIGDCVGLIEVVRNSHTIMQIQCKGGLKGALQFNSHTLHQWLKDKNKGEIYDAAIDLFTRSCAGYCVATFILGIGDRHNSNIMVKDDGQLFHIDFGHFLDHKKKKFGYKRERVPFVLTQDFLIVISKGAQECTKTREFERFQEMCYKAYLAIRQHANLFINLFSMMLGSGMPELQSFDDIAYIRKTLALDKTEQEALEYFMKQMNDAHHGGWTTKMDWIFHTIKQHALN

NADPH oxidase 4 = molecular target: T1, NADPH oxidase 4 (Homo sapiens, UniProt Q9NPH5); assay: Inhibition of human NOX4 overexpressed in T-REx-293 cell membrane assessed as ROS production by cell free assay in presence of NADPH; conditions: in the assay text read “T-REx-293 cell membrane” for “human PMN cell membrane”
T1 sequence (Q9NPH5 whole entry): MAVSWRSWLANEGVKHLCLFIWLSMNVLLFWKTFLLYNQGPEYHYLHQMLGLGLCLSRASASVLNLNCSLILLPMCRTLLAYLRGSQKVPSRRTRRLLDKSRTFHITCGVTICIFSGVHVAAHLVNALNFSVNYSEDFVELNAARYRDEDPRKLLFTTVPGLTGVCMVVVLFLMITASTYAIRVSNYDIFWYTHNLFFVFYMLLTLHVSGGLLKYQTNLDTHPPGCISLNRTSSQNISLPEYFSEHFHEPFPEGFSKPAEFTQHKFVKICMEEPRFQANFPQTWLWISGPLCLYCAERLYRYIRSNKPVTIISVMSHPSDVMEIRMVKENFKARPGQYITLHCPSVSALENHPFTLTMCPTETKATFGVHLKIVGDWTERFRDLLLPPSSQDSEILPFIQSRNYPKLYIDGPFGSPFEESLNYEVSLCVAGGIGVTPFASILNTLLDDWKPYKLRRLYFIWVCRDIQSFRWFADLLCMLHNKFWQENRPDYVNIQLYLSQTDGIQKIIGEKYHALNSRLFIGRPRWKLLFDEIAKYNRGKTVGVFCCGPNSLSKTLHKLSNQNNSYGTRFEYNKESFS
Method in brief: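 hNOX4 T-REx-293 cells induced with tetracycline (1 μg/mL, 24 h), sonicated in sucrose/NaCl/EGTA PBS buffer pH 7.4, membranes taken from a sucrose gradient. NADPH-triggered ROS measured by Amplex Red/HRP in PBS, with compound at 1 nM–100 μM, 20 min at 37 °C. Ki by Cheng-Prusoff from ≥3 triplicate experiments.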

[9] = molecular target: Nitric oxide synthase, inducible (Homo sapiens) (UniProt P35228); assay: Inhibition of iNOS at 10 uM
[10] = molecular target: Xanthine dehydrogenase/oxidase (Homo sapiens, UniProt P47989); assay: Inhibition of xanthine oxidase by in vitro enzymatic assay in presence of xanthine
Xanthine dehydrogenase/oxidase, sequence (P47989 whole entry): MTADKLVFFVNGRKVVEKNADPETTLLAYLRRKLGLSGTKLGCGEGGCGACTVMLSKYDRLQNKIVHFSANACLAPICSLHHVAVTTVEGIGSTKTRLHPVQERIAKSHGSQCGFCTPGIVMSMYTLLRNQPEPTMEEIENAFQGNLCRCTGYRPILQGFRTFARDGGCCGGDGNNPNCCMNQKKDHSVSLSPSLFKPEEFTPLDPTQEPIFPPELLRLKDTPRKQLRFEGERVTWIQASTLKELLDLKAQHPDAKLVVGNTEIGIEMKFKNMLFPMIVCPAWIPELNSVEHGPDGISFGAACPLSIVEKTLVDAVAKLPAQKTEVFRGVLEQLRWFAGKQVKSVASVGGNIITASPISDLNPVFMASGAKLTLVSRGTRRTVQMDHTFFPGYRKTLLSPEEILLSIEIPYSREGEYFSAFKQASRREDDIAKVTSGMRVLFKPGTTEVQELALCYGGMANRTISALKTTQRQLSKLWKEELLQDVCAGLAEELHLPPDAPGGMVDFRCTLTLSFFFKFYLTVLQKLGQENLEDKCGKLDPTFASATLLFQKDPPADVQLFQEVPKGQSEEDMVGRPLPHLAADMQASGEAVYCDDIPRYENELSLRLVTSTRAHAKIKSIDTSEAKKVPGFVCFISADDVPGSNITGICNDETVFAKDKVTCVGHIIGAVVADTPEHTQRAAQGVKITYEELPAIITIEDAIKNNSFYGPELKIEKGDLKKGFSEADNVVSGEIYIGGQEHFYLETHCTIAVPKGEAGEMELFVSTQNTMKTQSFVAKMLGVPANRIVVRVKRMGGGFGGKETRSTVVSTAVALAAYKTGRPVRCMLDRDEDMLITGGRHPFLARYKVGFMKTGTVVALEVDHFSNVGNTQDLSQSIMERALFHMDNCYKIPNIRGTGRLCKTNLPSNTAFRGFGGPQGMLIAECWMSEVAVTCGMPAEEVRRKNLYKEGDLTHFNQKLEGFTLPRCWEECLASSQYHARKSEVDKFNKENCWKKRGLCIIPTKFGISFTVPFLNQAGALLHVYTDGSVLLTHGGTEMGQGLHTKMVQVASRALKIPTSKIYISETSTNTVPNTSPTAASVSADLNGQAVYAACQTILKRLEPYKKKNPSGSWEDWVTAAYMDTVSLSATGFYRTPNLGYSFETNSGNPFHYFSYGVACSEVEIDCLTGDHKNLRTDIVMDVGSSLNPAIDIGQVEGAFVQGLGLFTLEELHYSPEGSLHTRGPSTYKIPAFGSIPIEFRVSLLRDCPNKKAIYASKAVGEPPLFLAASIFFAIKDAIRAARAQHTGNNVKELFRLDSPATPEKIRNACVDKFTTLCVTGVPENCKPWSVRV
Method in brief: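 Cell-free Amplex Red read-out: xanthine oxidase incubated in PBS with Amplex Red, HRP and cofactors; ROS production started by adding xanthine. Compound at rising concentrations from 1 nM to 100 μM, 20 min at 37 °C, then read on a plate reader. Background taken without enzyme or without agonist. Ki by Cheng-Prusoff, mean of at least three experiments run in triplicate.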

## Cc1c2c(=O)n(-c3ccccc3Cl)[nH]c2cc(=O)n1Cc1ccccn1
[1]
  microsomal CLint at 0.5 µM: 70.2 µL/min/mg
[2]
  inhibition: 0%
[3]
  Cmax: 3150 ng/mL
Mus musculus
  Activity: Non-toxic
[4]
  inhibition: 0%
[5]
  inhibition: 2%
[6]
  inhibition: 6%
[7]
  inhibition: 0%
[8]
  inhibition: 0%
NADPH oxidase 4
  Ki: 165 nM
[9]
  inhibition: 0%
[10]
  Ki: > 30 µM
